# Reference: ChEMBL document CHEMBL4190391 (J Med Chem, 2018)
# Assays:
# [1] = test system: Human immunodeficiency virus 1; test: Antiviral activity against wild type HIV1 NL4-3 infected in human MT4 cells assessed as reduction in p24 Gag protein production after 7 days by chemiluminescent enzyme immunoassay; format: functional, organism-based; settings: Human immunodeficiency virus 1, NL4-3, MT4, 168 h
# [2] = test system: Human immunodeficiency virus 1; test: Antiviral activity against ATV resistant HIV1 harboring protease L23I/E34Q/K43I/M46I/I50L/G51A/L63P/A71V/V82A/T91A mutant infected in human MT4 cells assessed as reduction in p24 Gag protein production after 7 days by chemiluminescent enzyme immunoassay; format: functional, organism-based; settings: Human immunodeficiency virus 1, MT4, 168 h
# Outline: (§1)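 Variants had been selected by passaging HIV-1 NL4-3 in MT-4 cells under increasing PI concentrations (up to 5 μM). Assays were run in duplicate; values are means (± S.D.) of two independent experiments.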
# [3] = test system: Human immunodeficiency virus 1; test: Antiviral activity against LPV resistant HIV1 harboring protease L10F/[…]I54V/V82A mutant infected in human MT4 cells assessed as reduction in p24 Gag protein production after 7 days by chemiluminescent enzyme immunoassay; format: functional, organism-based; settings: Human immunodeficiency virus 1, MT4, 168 h; outline: as §1
# [4] = test system: Human immunodeficiency virus 1; test: Antiviral activity against APV resistant HIV1 harboring protease L10F/M46I/I50V/I85V mutant infected in human MT4 cells assessed as reduction in p24 Gag protein production after 7 days by chemiluminescent enzyme immunoassay; format: functional, organism-based; settings: Human immunodeficiency virus 1, MT4, 168 h; outline: as §1
# [5] = test system: Human immunodeficiency virus 1; test: Resistance index, ratio of EC50 for antiviral activity against ATV resistant HIV1 harboring protease L23I/E34Q/K43I/M46I/I50L/G51A/L63P/A71V/V82A/T91A mutant infected in human MT4 cells to EC50 for antiviral activity against wild type HIV1 NL4-3 infected in human MT4 cells; format: functional
# [6] = test system: Human immunodeficiency virus 1; test: Resistance index, ratio of EC50 for antiviral activity against LPV resistant HIV1 harboring protease L10F/[…]I54V/V82A mutant infected in human MT4 cells to EC50 for antiviral activity against wild type HIV1 NL4-3 infected in human MT4 cells; format: functional
# [7] = test system: Human immunodeficiency virus 1; test: Resistance index, ratio of EC50 for antiviral activity against APV resistant HIV1 harboring protease L10F/M46I/I50V/I85V mutant infected in human MT4 cells to EC50 for antiviral activity against wild type HIV1 NL4-3 infected in human MT4 cells; format: functional
# Protease = Protease (Human immunodeficiency virus 1, UniProt Q9YQ12); test: Inhibition of wild type HIV-1 NL4-3 protease expressed in Escherichia coli Rosetta (DE3)pLysS using Ac-Thr-Ile-Nle-Nle-Gln-Arg-NH2 as substrate by fluorescence assay
# Sequence of Protease (Q9YQ12 whole entry): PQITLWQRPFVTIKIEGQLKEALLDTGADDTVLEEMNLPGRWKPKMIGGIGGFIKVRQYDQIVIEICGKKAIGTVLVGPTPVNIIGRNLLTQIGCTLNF
# [8] = test system: Human immunodeficiency virus 1; test: Antiviral activity against HIV-1 LAI infected in human MT2 cells; format: functional, organism-based; settings: Human immunodeficiency virus 1, LAI
SMILES,EC50 [1] [nM],EC50 [2] [nM],EC50 [3] [nM],EC50 [4] [nM],Ratio EC50 [5],Ratio EC50 [6],Ratio EC50 [7],Ki (Protease) [nM],IC50 [8] [nM]
CC(C)CN(C[C@@H](O)[C@H](Cc1ccccc1)NC(=O)O[C@H]1CCOC1)S(=O)(=O)c1ccc(N)cc1,87,> 1000,190,> 1000,11,2,>11,–,–
CC(C)CN(C[C@@H](O)[C@H](Cc1ccccc1)NC(=O)O[C@H]1CO[C@H]2OCC[C@H]21)S(=O)(=O)c1ccc(N)cc1,–,24,–,–,–,–,–,–,–
COc1ccc(S(=O)(=O)N(CC(C)C)C[C@@H](O)[C@H](Cc2ccccc2)NC(=O)O[C@H]2C[C@H]3CO[C@H]4OCC[C@@H]2[C@@H]34)cc1,–,–,–,–,–,–,–,0.045,31
COc1ccc(S(=O)(=O)N(CC(C)C)C[C@@H](O)[C@H](Cc2ccccc2)NC(=O)O[C@@H]2C[C@@H]3CO[C@@H]4CCC[C@H]2[C@H]34)cc1,–,–,–,–,–,–,–,4.55,> 1000
CC(C)CN(C[C@@H](O)[C@H](Cc1cc(F)cc(F)c1)NC(=O)O[C@H]1CC2CO[C@H]3OCC[C@@H]1[C@@H]23)S(=O)(=O)c1ccc2nc(NC3CC3)sc2c1 (stereo partly specified),2,1.5,2,0.32,1,2,0.3,0.012,0.023
COc1ccc(S(=O)(=O)N(CC(C)C)C[C@@H](O)[C@H](Cc2ccccc2)NC(=O)O[C@H]2C[C@@H]3CO[C@@H]4OC[C@H]2[C@H]34)cc1,–,–,–,–,–,–,–,0.05,21
CC(C)CN(C[C@@H](O)[C@H](Cc1ccccc1)NC(=O)O[C@H]1CC2CO[C@H]3OCC[C@@H]1[C@@H]23)S(=O)(=O)c1ccc2nc(NC3CC3)sc2c1 (stereo partly specified),–,–,–,–,–,–,–,0.01,1.4
COc1ccc(S(=O)(=O)N(CC(C)C)C[C@@H](O)[C@H](Cc2ccccc2)NC(=O)O[C@H]2C[C@H]3CCO[C@H]4OC[C@@H]2[C@@H]34)cc1,–,–,–,–,–,–,–,0.005,29
CC(C)CN(C[C@@H](O)[C@H](Cc1cc(F)cc(F)c1)NC(=O)O[C@@H]1C[C@@H]2CO[C@@H]3OCC[C@H]1[C@H]23)S(=O)(=O)c1ccc2nc(NC3CC3)sc2c1,1.2,0.6,2,0.3,0.3,1,0.2,0.002,0.027
COC[C@@H]1C[C@@H]2[C@H]3[C@H](CO[C@H]3O1)C[C@@H]2OC(=O)N[C@@H](Cc1ccccc1)[C@H](O)CN(CC(C)C)S(=O)(=O)c1ccc(OC)cc1,–,–,–,–,–,–,–,0.09,248
COc1ccc(S(=O)(=O)N(CC(C)C)C[C@@H](O)[C@H](Cc2ccccc2)NC(=O)O[C@H]2C[C@H]3CO[C@H]4CCC[C@@H]2[C@@H]34)cc1,–,–,–,–,–,–,–,0.45,> 1000
COc1ccc(S(=O)(=O)N(CC(C)C)C[C@@H](O)[C@H](Cc2ccccc2)NC(=O)O[C@H]2C[C@H]3CO[C@H]4O[C@H](C)C[C@@H]2[C@@H]34)cc1,–,–,–,–,–,–,–,0.05,130
COc1ccc(S(=O)(=O)N(CC(C)C)C[C@@H](O)[C@H](Cc2ccccc2)NC(=O)O[C@@H]2C[C@@H]3CO[C@@H]4OCC[C@H]2[C@H]34)cc1,–,–,–,–,–,–,–,0.008,9
CC(C)CN(C[C@@H](O)[C@H](Cc1ccccc1)NC(=O)O[C@@H]1C[C@@H]2CO[C@@H]3OCC[C@H]1[C@H]23)S(=O)(=O)c1ccc2nc(NC3CC3)sc2c1,–,–,–,–,–,–,–,0.5,0.9
COC(=O)N[C@H](C(=O)N[C@@H](Cc1ccccc1)[C@@H](O)CN(Cc1ccc(-c2ccccn2)cc1)NC(=O)[C@@H](NC(=O)OC)C(C)(C)C)C(C)(C)C [ATAZANAVIR],3.3,> 1000,29,70,>303,9,21,–,–
Cc1cccc(C)c1OCC(=O)N[C@@H](Cc1ccccc1)[C@@H](O)C[C@H](Cc1ccccc1)NC(=O)[C@H](C(C)C)N1CCCNC1=O [LOPINAVIR],–,> 1000,> 1000,390,–,–,–,–,–
